In assay [1] the target is T1, Lysine-specific demethylase 5A (Homo sapiens, UniProt P29375). As to the kind of experiment: Inhibition of human C-terminal FLAG-tagged KDM5A (1 to 1090 residues) expressed in baculovirus infected Sf9 insect cells at 1 uM using H3(1-21)K4(Me3)-GGK(Biotin)/2-OG as substrate measured after 1 hr by Alphalisa assay relative to control. Put shortly: (§1)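 AlphaLISA demethylase assay in 50 mM HEPES pH 7.5, 0.1% BSA, 0.01% Tween 20 with DMSO. Enzyme and inhibitor combined, then peptide plus 2-OG (50 µM), Fe(II) (5 µM) and ascorbate (100 µM) in the added mix; 1 h at room temperature with shaking.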

For assay [2], the target named is Lysine-specific demethylase 5B (Homo sapiens, UniProt Q9UGL1). As to the kind of experiment: Inhibition of human N-terminal FLAG/His-tagged KDM5B (2 to 751 residues) expressed in baculovirus infected Sf9 insect cells using H3(1-21)K4(Me3)-GGK(Biotin)/2-OG as substrate measured after 1 hr by Alphalisa assay. In outline:
as §1

For assay [3], the target named is Lysine-specific demethylase 5C (Homo sapiens, UniProt P41229). Briefly: Inhibition of full-length human N-terminal FLAG/His-tagged KDM5C (2 to 1560 residues) expressed in baculovirus infected Sf9 insect cells using H3(1-21)K4(Me3)-GGK(Biotin)/2-OG as substrate measured after 1 hr by Alphalisa assay. In outline:
as §1

Assay [4] addresses T2, Lysine-specific demethylase 3A (Homo sapiens) (UniProt Q9Y4C1).
T2 sequence (whole entry): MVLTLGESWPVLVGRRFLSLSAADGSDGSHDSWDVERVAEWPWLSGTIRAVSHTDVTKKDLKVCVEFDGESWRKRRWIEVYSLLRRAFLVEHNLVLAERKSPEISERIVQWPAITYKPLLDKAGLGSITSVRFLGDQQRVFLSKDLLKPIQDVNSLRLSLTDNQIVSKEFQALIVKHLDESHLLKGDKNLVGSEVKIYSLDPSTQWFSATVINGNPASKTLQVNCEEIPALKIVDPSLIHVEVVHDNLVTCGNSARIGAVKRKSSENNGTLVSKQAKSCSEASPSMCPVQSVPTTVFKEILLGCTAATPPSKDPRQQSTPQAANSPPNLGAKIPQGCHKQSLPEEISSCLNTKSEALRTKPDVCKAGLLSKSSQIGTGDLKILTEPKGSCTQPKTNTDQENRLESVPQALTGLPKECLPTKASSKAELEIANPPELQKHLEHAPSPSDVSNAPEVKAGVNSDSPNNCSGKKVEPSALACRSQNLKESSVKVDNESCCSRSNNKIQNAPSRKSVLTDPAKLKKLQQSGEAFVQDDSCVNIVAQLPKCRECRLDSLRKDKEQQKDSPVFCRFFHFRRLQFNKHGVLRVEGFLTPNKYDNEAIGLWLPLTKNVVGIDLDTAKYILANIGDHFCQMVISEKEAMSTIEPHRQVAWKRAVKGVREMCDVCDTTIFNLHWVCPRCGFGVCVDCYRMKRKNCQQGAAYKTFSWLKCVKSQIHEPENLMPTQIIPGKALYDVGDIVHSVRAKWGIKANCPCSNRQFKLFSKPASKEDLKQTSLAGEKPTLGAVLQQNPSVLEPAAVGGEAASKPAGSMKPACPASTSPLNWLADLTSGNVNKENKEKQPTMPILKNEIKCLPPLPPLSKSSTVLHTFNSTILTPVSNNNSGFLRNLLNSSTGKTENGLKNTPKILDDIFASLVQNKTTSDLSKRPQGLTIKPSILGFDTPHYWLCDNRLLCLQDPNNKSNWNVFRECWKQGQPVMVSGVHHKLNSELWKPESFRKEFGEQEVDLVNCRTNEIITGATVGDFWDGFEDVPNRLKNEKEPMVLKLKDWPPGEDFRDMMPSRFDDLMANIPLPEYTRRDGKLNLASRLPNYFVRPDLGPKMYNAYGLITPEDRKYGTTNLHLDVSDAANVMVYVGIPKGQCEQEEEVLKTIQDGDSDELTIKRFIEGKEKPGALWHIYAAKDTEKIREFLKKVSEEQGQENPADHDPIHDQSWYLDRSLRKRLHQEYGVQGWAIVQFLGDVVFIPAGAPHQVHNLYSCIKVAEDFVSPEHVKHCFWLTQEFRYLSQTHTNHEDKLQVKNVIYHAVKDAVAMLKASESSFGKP
As to the kind of experiment: Inhibition of human N-terminal FLAG-tagged KDM3A (2 to 1321 residues) expressed in baculovirus infected Sf9 insect cells at 50 uM using H3(1-21)K9(Me1)-GGK(Biotin)/2-OG as substrate measured after 1 hr by Alphalisa assay relative to control. In outline: as §1

Assay [5] concerns the target T1, Lysine-specific demethylase 5A. Briefly: Inhibition of KDM5A in human A549 cells assessed as increase in H3K4me3 levels after 48 hrs by Western blot analysis. It is filed as cell-based. Put shortly: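 A549 cells (5 × 10^5 per 2 mL well, RPMI1640 with 10% heat-inactivated FBS) exposed 48 h to compounds at 1, 5 or 25 µM. SDS lysates normalised by BCA, separated on 5-20% SDS-PAGE, blotted to PVDF, blocked in 5% milk/TBS-T, probed for H3K4me3, H3K9me3, H3K27me3 and total H3, detected by HRP chemiluminescence.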

Assay [6] relates to A549. Briefly: Growth inhibition of human A549 cells at 50 uM after 72 hrs by Alamar blue staining based fluorescence assay. It counts as functional, cell-based. In outline:
(§2)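 A549 or MDA-MB-231 cells seeded at 2 × 10^3 per well, left 24 h at 37 °C, then given compounds in medium for 72 h at 37 °C, 5% CO2. AlamarBlue added for a further 3 h at 37 °C; fluorescence read at ex 540/em 590 nm and % growth calculated from it. A549 in RPMI1640/10% FBS; MDA-MB-231 in L-15 with 2 mM glutamine/10% FBS.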

In assay [7] the test system is A549. As to the kind of experiment: Growth inhibition of human A549 cells after 72 hrs by Alamar blue staining based fluorescence assay. It is filed as functional. To be noted: A549, 72 h. Put shortly:
as §2

The test system of the next assay is MDA-MB-231. Briefly: Growth inhibition of human MDA-MB-231 cells at 50 uM after 72 hrs by Alamar blue staining based fluorescence assay. It is filed as functional, cell-based. Put shortly: as §2
In assay [8] the target is T1, Lysine-specific demethylase 5A. Briefly: Inhibition of human C-terminal FLAG-tagged KDM5A (1 to 1090 residues) expressed in baculovirus infected Sf9 insect cells using H3(1-21)K4(Me3)-GGK(Biotin)/2-OG as substrate measured after 1 hr by Alphalisa assay. Put shortly:
as §1

The target of assay [9] is Lysine-specific demethylase 6B (Homo sapiens, UniProt O15054). Briefly: Inhibition of human C-terminal FLAG-tagged KDM6B (1043 to end residues) expressed in baculovirus infected Sf9 insect cells at 50 uM using H3(21-44)-K27(Me3)-GK(Biotin)/2-OG as substrate measured after 1 hr by Alphalisa assay relative to control. In outline:
as §1

Active and inactive are the calls of the source. The calls are words filed in the database; no cut-off is given here.

T1 sequence (P29375 whole entry, the tested form may be a part): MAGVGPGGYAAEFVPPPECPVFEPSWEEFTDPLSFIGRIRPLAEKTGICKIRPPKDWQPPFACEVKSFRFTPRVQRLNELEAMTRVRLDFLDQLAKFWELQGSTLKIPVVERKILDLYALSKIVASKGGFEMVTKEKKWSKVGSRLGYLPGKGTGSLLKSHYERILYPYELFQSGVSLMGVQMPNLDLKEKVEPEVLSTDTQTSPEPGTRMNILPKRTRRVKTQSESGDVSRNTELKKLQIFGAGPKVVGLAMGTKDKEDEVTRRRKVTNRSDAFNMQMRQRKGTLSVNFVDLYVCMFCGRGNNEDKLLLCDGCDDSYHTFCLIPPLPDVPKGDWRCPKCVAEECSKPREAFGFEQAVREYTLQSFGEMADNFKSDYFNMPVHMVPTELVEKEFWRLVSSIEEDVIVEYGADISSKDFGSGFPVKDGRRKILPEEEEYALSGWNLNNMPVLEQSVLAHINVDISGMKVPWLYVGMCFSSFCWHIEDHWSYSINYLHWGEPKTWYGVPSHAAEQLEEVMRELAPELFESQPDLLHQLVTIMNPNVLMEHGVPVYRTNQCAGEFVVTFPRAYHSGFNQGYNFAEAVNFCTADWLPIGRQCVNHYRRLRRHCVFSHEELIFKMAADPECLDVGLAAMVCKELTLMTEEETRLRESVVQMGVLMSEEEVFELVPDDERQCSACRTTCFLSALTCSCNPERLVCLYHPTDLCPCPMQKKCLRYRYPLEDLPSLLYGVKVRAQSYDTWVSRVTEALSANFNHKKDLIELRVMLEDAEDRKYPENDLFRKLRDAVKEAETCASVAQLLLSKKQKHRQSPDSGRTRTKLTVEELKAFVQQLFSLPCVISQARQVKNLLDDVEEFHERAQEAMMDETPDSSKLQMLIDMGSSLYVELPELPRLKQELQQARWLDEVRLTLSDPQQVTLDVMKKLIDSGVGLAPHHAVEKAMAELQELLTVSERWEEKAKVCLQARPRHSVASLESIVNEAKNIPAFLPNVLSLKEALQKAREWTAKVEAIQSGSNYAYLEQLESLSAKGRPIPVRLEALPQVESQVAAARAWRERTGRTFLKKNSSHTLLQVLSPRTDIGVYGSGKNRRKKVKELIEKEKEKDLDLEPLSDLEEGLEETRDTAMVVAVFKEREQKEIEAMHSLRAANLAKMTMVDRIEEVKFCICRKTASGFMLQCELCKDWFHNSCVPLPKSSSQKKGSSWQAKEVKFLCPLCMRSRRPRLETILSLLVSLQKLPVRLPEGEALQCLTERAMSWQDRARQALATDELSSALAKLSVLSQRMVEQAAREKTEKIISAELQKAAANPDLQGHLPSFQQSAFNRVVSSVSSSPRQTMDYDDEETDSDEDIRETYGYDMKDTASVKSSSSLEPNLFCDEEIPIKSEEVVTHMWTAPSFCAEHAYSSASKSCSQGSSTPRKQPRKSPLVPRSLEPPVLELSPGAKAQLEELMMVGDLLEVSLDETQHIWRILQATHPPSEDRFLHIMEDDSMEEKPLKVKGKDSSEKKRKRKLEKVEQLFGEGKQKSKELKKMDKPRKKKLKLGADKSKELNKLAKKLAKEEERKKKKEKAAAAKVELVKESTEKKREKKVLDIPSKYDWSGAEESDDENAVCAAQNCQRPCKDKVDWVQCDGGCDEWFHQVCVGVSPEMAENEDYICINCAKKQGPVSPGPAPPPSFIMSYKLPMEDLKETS
Sequence of Lysine-specific demethylase 5B (Q9UGL1 whole entry, the tested form may be a part): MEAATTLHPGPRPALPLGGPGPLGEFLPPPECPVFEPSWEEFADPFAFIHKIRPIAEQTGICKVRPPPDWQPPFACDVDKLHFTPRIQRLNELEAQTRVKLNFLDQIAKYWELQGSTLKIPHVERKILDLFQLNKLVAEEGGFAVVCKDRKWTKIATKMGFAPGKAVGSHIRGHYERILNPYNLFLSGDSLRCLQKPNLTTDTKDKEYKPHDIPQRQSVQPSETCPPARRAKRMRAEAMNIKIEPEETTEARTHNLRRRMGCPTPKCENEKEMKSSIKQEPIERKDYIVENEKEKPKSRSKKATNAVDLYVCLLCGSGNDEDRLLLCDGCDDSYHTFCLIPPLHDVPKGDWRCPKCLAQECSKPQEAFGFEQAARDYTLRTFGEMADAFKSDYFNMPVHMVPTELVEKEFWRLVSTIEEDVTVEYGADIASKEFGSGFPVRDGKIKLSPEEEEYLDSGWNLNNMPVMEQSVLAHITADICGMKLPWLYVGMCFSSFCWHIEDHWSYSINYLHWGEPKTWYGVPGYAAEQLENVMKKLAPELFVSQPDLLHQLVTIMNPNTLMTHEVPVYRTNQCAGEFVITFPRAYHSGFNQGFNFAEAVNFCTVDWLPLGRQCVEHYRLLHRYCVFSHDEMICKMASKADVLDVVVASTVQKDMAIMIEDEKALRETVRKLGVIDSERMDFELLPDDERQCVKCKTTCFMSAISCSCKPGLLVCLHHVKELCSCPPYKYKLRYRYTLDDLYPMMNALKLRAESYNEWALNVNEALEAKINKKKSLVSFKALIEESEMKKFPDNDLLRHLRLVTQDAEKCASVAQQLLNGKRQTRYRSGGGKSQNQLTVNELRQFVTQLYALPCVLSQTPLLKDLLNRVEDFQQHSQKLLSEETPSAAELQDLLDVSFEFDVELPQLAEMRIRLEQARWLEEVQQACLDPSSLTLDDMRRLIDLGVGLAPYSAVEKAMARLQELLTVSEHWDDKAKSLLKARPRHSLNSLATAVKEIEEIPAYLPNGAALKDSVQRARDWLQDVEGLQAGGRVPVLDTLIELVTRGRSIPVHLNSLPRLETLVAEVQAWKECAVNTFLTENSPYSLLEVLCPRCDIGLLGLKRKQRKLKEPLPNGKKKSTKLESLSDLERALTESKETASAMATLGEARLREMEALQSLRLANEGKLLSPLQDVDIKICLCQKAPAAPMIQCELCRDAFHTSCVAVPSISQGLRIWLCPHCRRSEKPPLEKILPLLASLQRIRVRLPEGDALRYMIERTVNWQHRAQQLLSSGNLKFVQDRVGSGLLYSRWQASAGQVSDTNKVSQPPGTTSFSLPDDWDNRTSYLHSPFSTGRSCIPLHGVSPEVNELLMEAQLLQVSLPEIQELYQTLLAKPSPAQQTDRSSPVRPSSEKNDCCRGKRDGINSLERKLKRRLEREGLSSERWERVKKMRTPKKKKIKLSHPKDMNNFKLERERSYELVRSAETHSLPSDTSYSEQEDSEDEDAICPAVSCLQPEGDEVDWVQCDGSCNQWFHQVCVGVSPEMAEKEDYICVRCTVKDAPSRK
Sequence of Lysine-specific demethylase 6B (O15054 whole entry): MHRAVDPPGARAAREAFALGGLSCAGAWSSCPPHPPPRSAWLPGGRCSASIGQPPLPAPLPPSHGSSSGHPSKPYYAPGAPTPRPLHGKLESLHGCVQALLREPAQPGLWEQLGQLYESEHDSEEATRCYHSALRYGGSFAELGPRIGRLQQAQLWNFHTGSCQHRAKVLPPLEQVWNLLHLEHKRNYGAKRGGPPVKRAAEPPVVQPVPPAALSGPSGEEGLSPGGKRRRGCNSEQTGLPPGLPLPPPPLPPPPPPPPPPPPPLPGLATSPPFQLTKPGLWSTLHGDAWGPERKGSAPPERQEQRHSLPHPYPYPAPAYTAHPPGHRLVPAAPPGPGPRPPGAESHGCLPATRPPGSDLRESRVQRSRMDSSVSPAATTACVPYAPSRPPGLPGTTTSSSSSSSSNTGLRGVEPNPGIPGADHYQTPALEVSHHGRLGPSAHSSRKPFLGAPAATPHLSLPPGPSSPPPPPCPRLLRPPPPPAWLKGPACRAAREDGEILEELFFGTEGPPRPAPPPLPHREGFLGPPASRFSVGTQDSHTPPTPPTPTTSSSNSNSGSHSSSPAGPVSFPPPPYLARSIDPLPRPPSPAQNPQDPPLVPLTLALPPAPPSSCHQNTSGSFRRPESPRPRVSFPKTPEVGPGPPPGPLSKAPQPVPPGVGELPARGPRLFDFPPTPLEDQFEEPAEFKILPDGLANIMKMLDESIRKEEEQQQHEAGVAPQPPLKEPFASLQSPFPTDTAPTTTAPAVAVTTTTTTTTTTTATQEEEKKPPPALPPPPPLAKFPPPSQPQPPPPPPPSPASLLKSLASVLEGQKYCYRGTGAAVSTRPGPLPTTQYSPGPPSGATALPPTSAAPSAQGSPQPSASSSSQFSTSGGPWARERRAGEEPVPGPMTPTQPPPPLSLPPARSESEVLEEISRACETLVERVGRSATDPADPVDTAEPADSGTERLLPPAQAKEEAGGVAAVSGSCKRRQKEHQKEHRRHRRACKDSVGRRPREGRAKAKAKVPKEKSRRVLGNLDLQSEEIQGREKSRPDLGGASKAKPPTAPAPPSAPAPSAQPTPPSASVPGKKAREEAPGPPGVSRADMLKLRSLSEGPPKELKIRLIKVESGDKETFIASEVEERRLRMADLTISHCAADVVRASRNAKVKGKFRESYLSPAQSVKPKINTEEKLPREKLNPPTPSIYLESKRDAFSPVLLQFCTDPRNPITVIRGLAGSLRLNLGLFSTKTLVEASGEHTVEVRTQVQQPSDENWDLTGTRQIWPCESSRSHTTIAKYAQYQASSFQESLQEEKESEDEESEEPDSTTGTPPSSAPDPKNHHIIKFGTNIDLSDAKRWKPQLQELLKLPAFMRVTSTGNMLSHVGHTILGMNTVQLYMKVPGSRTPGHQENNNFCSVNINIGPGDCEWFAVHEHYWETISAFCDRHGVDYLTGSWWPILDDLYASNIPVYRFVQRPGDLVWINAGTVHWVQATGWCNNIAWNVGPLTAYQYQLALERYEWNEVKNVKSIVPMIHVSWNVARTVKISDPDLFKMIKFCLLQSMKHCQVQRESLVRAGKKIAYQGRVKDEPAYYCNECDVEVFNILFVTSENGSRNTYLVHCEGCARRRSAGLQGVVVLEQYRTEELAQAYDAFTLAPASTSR

`CC(C)c1c(-c2ccccc2)[nH]c2c(C#N)cnn2c1=O`: the inhibition in assay [1] is 68.9%; in [4], 31.9%; in assay [5], “Dose-dependent effect”. The IC50 in assay [2] amounted to 337 nM; in assay [3], 3010 nM. In the assay on A549 [6], the “growth inhibition (GI)” value was “inactive”. In addition, the GI50 in the assay on A549 [7] is above 50000 nM. In addition, the “growth inhibition (GI)” value in the assay on MDA-MB-231 is “Active”.
`CCCCCCN(C)CCc1ccc(-c2[nH]c3c(C#N)cnn3c(=O)c2C(C)C)cc1`: the half-maximal inhibitory concentration (IC50) in [8] is 4.37 nM; in assay [2], 1.34 nM; in [3], 6.24 nM. Besides, the inhibition in assay [9] is 22.7%; in assay [5], “Dose-dependent effect”. The “growth inhibition (GI)” value in the assay on A549 [6] and in the assay with MDA-MB-231 was “Active” in each case. Further, in the assay with A549 [7], the GI50 came out at 29600 nM.
`CCCCCN(C)CCCCC(=O)N(O)CCC(=O)O`: the inhibition turned out to be 30.8% in assay [1], 30.1% in assay [4] and 17.8% in assay [9]. The figures for the IC50 in assay [8], in assay [2] and in assay [3] were 2700 nM, 9240 nM and 28900 nM, respectively.
On to `CCCCCCN(C)Cc1ccc(-c2[nH]c3c(C#N)cnn3c(=O)c2C(C)C)cc1`, for which the inhibition in [1] was 97.9%; in assay [4] it was 61.5%; in assay [9], 29.1%; in assay [5], “Dose-dependent effect”. In addition, the results for the IC50 in assay [8], in assay [2] and in assay [3] were 22.7 nM, 51.1 nM and 5.84 nM, respectively. Besides, the “growth inhibition (GI)” value in the assay on A549 [6] and in the assay with MDA-MB-231 was “Active” each time. The molecule further yielded a GI50 in the assay with A549 [7] of 40000 nM.

The values above are taken from ChEMBL document CHEMBL4422684, “Identification of novel lysine demethylase 5-selective inhibitors by inhibitor-based fragment merging strategy” (Bioorg Med Chem, 2019).
